A selection: hits, their analogues and other compounds. The true share with any hit is near 2.3%.
ABCG2 inh: ABCG2 efflux pump inhibitors, primary screen, multiplex with ABCB1, IgMXP3 cells, flow cytometry | Broad substrate specificity ATP-binding cassette transporter ABCG2 (Homo sapiens), Q9UNQ0 | JC-1 efflux | inhibition, % at 6.6 µM | 0.1% of 190,000 active;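 active means inhibition above 80%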
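Assay system – ABCG2 IgMXP3 and barcoded ABCB1 CCRF-Adr cell mix · Input – 3 million cells/mL in well · Reagent – JC-1 fluorescent substrate · Compound – single test compound dose, 6.6 µM final · Timing – 10 min exposure at 25 °C with rotation, no wash · Detection – flow cytometry of retained JC-1 fluorescence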
MEKK2 WT-MEK5: modulators of MEK5 binding to wildtype MEKK2, primary screen, biochemical, multiplex bead flow cytometry, Alexa488-MEK5 | Alexa488-MEK5 binding to MEKK2 WT; actives lie on both sides | Mitogen-activated protein kinase kinase kinase 2 (Homo sapiens), Q9Y2U5 | 1.1% of 290,000 active | binding response (% of control), % at 10 µM; in the data active means binding response below about 67% or above about 130%
MEKK3 PB1 HTS: modulators of MEKK3-MEK5 PB1 binding, primary screen, biochemical, wildtype MEKK3, multiplex bead flow cytometry, Alexa488-MEK5; bead-based flow cytometry, Alexa488-MEK5 binding to MEKK3; actives lie on both sides; 0 = blocked by unlabeled MEK5, 100 = vehicle; Mitogen-activated protein kinase kinase kinase 3 (Homo sapiens), Q99759; binding response (% of control), % at 10 µM; 1.4% of 290,000 active; AID 1529, 2009;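 active means binding response more than 3 SD above or below the average of its plate-row segment, actives on both sides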;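 further: Alexa488 bead fluorescence after subtracting the streptavidin-only scavenger bead signal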
ABCB1 inh: ABCB1 efflux pump inhibitors, primary screen, cell-based, multiplex, flow cytometry, ABCG2 counter-screen; ATP-dependent translocase ABCB1 (Homo sapiens), P08183; CCRF-Adr cells, JC-1 efflux; inhibition, % at 6.6 µM; 0.067% of 190,000 active; AID 1326, 2008; in the data active means inhibition above about 40%;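 further: higher value means more JC-1 retained so stronger ABCB1 efflux block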
Target sequence (P08183 whole entry, looked up): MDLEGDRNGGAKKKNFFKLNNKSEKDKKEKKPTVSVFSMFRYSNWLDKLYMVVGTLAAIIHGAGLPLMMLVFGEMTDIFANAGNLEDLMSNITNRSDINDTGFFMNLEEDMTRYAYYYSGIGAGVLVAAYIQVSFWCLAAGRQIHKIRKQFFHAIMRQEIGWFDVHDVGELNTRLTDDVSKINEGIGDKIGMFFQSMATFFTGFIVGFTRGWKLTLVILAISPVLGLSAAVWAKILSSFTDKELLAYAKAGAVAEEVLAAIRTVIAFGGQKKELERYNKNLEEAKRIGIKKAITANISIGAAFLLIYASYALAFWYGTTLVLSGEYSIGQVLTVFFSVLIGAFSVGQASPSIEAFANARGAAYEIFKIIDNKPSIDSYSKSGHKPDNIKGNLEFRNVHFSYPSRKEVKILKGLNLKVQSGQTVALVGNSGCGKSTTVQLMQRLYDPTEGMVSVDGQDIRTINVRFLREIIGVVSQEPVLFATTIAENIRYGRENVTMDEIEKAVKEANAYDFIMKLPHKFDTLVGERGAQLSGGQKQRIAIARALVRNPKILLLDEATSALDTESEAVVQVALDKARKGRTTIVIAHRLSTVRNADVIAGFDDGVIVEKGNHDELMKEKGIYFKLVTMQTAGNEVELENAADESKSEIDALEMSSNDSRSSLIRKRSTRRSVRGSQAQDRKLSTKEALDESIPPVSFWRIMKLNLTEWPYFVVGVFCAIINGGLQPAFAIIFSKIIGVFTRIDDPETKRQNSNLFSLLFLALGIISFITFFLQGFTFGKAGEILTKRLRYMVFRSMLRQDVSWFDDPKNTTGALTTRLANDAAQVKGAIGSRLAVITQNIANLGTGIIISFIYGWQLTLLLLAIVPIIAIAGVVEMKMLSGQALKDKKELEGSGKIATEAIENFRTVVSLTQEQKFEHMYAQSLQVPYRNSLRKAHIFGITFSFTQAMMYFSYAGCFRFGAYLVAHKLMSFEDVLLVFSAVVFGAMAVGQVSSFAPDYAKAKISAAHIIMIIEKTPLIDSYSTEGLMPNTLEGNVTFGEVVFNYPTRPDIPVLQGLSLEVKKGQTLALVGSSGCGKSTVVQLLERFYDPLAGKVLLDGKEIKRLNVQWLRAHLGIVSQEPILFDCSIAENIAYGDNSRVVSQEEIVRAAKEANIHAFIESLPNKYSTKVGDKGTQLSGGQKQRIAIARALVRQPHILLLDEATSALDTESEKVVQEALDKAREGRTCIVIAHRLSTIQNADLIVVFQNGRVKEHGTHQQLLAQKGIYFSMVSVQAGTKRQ
MEKK2mut PB1 HTS: MEK5 binding signal on mutant MEKK2 PB1, primary screen, biochemical, multiplex bead flow cytometry, Alexa488-MEK5. 0.35% of 290,000 active. percent response, % at 10 µM. Alexa488-MEK5 binding to MEKK2 mutant. AID 1530, 2009; in the data active means percent response above about 24%, passing the limit was not always enough
MEKK2wt confirm: modulators of MEK5 binding to wildtype MEKK2, confirmation, biochemical, single concentration, multiplex bead flow cytometry; shares compounds with MEKK3 PB1 HTS; Alexa488-MEK5 binding to MEKK2 WT; actives lie on both sides; binding response (% of control), % at 10 µM; 2.4% of 5,900 active; AID 1892, 2009; in the data active means binding response below about 16% or above about 210%; inactive means in between
MEKK2mut confirm: mutant MEKK2 PB1-MEK5 binding signal retest – biochemical, single concentration, multiplex bead flow cytometry, confirmation; shares compounds with MEKK3 PB1 HTS; Alexa488-MEK5 binding to MEKK2 mutant; percent response, % at 10 µM; 2% of 5,900 active; in the data active means percent response mostly above about 71%, no sharp cut-off; inactive means mostly below about 38%;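 further: higher means compound restores mutant binding toward wildtype level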
MEKK3 confirm: MEKK3 wild-type PB1 binding to MEK5, inhibitors, confirmation, biochemical, bead multiplex flow cytometry, single concentration, wildtype. shares compounds with MEKK3 PB1 HTS. Alexa488-MEK5 binding to MEKK3; active compounds read low. binding response (% of control), % at 10 µM. 1.8% of 5,900 active. AID 1894, 2009;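 active means binding response below 72% of control, or above a set upper limit, though filed actives all read lower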;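 further: lower values mean stronger disruption of MEK5 binding to MEKK3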
Each line names hits and unclear results; the compound was inactive in the other large screens (follow-up assays come after a bar, where shown); ! = repeats disagree; [ ] = remark or other dose.

CCN(CC(=O)Nc1cccc(OC)c1)C(=O)c1cnc(Cl)c(Cl)c1	none (no result: ABCG2 inh, ABCB1 inh)
Nc1c(N(CCO)C(=O)COc2ccc(Cl)cc2)c(=O)[nH]c(=O)n1Cc1ccccc1	MEKK3 PB1 HTS 131.0 | MEKK2wt confirm inactive | MEKK2mut confirm inactive | MEKK3 confirm inactive
COc1ccc(-c2[nH]ncc2CN2CCCCCCC2)c(OC)c1	MEKK2 WT-MEK5 223, MEKK2mut PB1 HTS 98 | MEKK2wt confirm 214 | MEKK2mut confirm 79 | MEKK3 confirm inactive
N#Cc1ccccc1COC(=O)CCCC1=NS(=O)(=O)c2ccccc2N1	none (no result: ABCG2 inh, ABCB1 inh)
CCOC(=O)c1c(/N=C/c2cc(OC)cc([N+](=O)[O-])c2O)sc(C)c1C	MEKK3 PB1 HTS 135.0 | MEKK2wt confirm inactive | MEKK2mut confirm inactive | MEKK3 confirm inactive
Cn1nc(-c2ccc(Cl)cc2)c2cc(C(=O)NC3CC3)sc21	none
O=C(Cc1ccc(Cl)cc1)NC1CC1	none
COCCCn1c(SCC(=O)Nc2ccc(C(C)=O)cc2)nc2ccccc2c1=O	MEKK3 PB1 HTS 39[inhibitor] | MEKK2wt confirm inactive | MEKK2mut confirm inactive | MEKK3 confirm inactive
O=[N+]([O-])c1ccc(/C=N\NS(=O)(=O)c2ccc(F)cc2)o1	none (no result: ABCG2 inh, ABCB1 inh)
COC(=O)c1ccc(C2c3c(oc4ccccc4c3=O)C(=O)N2CCCN2CCOCC2)cc1 (configuration not stated)	none (no result: MEKK2 WT-MEK5, MEKK3 PB1 HTS, MEKK2mut PB1 HTS)
Cc1ccc2nc(=O)c(NNc3ccccc3)cnc2c1	none
O=C(CNC(=O)c1ccccc1)NCC(O)c1ccc([N+](=O)[O-])cc1 (configuration not stated)	none (no result: ABCG2 inh, ABCB1 inh)
CC(=O)c1c(C)[nH]c(C(=O)OCC(=O)N2CCc3ccccc32)c1C	MEKK2 WT-MEK5 1.0[inhibitor], MEKK3 PB1 HTS 2.0[inhibitor] | MEKK2wt confirm inactive | MEKK2mut confirm inactive | MEKK3 confirm inactive
CCOC(=O)C1CCCN(C(=O)/C(=C/c2ccco2)NC(=O)c2ccccc2)C1 (configuration not stated)	none (no result: ABCG2 inh, ABCB1 inh)
O=C(CN1C(=O)COc2ccccc21)c1ccc(Cl)cc1	MEKK3 PB1 HTS 122 | MEKK2wt confirm inactive | MEKK2mut confirm inactive | MEKK3 confirm inactive
COc1ccc(C)cc1NC(=O)CCC(=O)Nc1ccc2nc(N3CCN(C)CC3)cc(C)c2c1	none (no result: MEKK2 WT-MEK5, MEKK3 PB1 HTS, MEKK2mut PB1 HTS)
Cc1ccc(NC(=O)CN(C)S(=O)(=O)c2cccc3cccnc23)cc1C	none (no result: ABCG2 inh, ABCB1 inh)
COC(=O)c1cc(=O)nc2sc3cc(OC)ccc3n12	MEKK3 PB1 HTS 122 | MEKK2wt confirm inactive | MEKK2mut confirm inactive | MEKK3 confirm inactive
CCC(=O)N1CCc2cc(Br)cc(S(=O)(=O)N3CCCCC3CC)c21 (configuration not stated)	none (no result: ABCG2 inh, ABCB1 inh)
CCc1ccc(OCC2c3cc(OC)c(OC)cc3CCN2C(=S)NC)cc1 (configuration not stated)	MEKK3 PB1 HTS 134.0 | MEKK2wt confirm inactive | MEKK2mut confirm inactive | MEKK3 confirm inactive
O=C1c2cccnc2C(Nc2ccc(Cl)cc2)N1Cc1cccs1 (configuration not stated)	MEKK2 WT-MEK5 54.0[inhibitor], MEKK3 PB1 HTS 75.0[inhibitor] | MEKK2wt confirm inactive | MEKK2mut confirm inactive | MEKK3 confirm inactive
Fc1ccc(NC(=S)NCc2cccnc2)cc1	MEKK3 PB1 HTS 47.0[inhibitor] | MEKK2wt confirm inactive | MEKK2mut confirm inactive | MEKK3 confirm inactive
Cc1cc(C(=O)NNC(=S)NCC(C)C)cs1	MEKK3 PB1 HTS 75.0[inhibitor] | MEKK2wt confirm inactive | MEKK2mut confirm inactive | MEKK3 confirm inactive
O=C(Nc1ccc(F)cc1)C1CCN(S(=O)(=O)c2ccc3[nH]c(=O)oc3c2)CC1	none (no result: ABCG2 inh, ABCB1 inh)
O=C(NCCc1c[nH]c2ccccc12)c1cnccn1	MEKK3 PB1 HTS 74[inhibitor] | MEKK2wt confirm inactive | MEKK2mut confirm inactive | MEKK3 confirm inactive
CCC(Sc1nc2ccncc2[nH]1)C(=O)Nc1ccc(C)c(Cl)c1 (configuration not stated)	none (no result: ABCG2 inh, ABCB1 inh)
CCCn1c(O)c(N=Nc2ccc3ccccc3n2)c2ccccc21	none
Cn1c(=O)c(NC2CCCCC2)c2c3c(cccc31)C(=O)c1ccccc1-2	MEKK2 WT-MEK5 37[inhibitor], ABCB1 inh 48 | MEKK2wt confirm inactive | MEKK2mut confirm inactive | MEKK3 confirm inactive
CC(C)(C)NC(=O)NC(=O)COC(=O)COc1ccc(Cl)cc1Cl	MEKK3 PB1 HTS 75[inhibitor] | MEKK2wt confirm inactive | MEKK2mut confirm inactive | MEKK3 confirm inactive
C#CCOCCOCCOCCNc1nc(N2CCN(C(=O)C(Cc3cc4ccccc4[nH]3)n3cc(C(N)C(C)CC)nn3)CC2)nc(N2CCN(C(=O)C(Cc3cc4ccccc4[nH]3)n3cc(C(N)C(C)CC)nn3)CC2)n1 (configuration not stated)	MEKK2 WT-MEK5 254, MEKK2mut PB1 HTS 105 | MEKK2wt confirm 254 | MEKK2mut confirm 107 | MEKK3 confirm inactive
C=CCNC(=O)c1cc2cccc(OC)c2oc1=O	MEKK3 PB1 HTS 128.0 | MEKK2wt confirm inactive | MEKK2mut confirm inactive | MEKK3 confirm inactive
CCC1=C(c2cc(OC)c(OC)c(OC)c2)C2(CCCC2)C(=O)O1	none (no result: ABCG2 inh, ABCB1 inh)
CCN(CC(=O)Nc1ccccc1-c1ccccc1)Cc1nc2ccccc2c(=O)[nH]1	MEKK3 PB1 HTS 64.0[inhibitor] | MEKK2wt confirm inactive | MEKK2mut confirm inactive | MEKK3 confirm inactive
O=C(OCC1COc2ccccc2O1)c1c(F)cccc1F (configuration not stated)	MEKK3 PB1 HTS 66[inhibitor] | MEKK2wt confirm inactive | MEKK2mut confirm inactive | MEKK3 confirm inactive
Cc1cc(N2CCN(C)CC2)nc2ccc(NC(=S)NCCCN3CCc4ccccc4C3)cc12	MEKK2 WT-MEK5 173.0 | MEKK2wt confirm inactive | MEKK2mut confirm inactive | MEKK3 confirm inactive
COc1cccc(NC(=O)[C@H](NC(=O)[C@@H]2Cc3ccccc3CN2)c2ccccc2)c1	none (no result: ABCG2 inh, ABCB1 inh)
O=C(Nc1ccccn1)c1cc2ccccc2cc1O	none (no result: ABCG2 inh, ABCB1 inh)
O=C(NCCCNC(=O)c1ccc(F)cc1)c1ccc(F)cc1	none (no result: ABCG2 inh, ABCB1 inh)

Screening results (PubChem)
